# From ChEMBL document CHEMBL3407499, “Synthesis, QSAR and anticandidal evaluation of 1,2,3-triazoles derived from naturally bioactive scaffolds” (Eur J Med Chem, 2015)
# Tests used:
# Nakaseomyces glabratus [1] = assay: microbe, parasite or virus in culture; assay type: functional, organism-based; details: ATCC 90030, 24 h
# Candida albicans [2] = assay: microbe, parasite or virus in culture; assay type: functional, organism-based; details: ATCC 90028, 24 h
# Nakaseomyces glabratus [3] = assay: microbe, parasite or virus in culture; assay type: functional; details: ATCC 90030, 48 h
# Candida tropicalis [4] = assay: Fungicidal activity against Candida tropicalis ATCC 750 incubated at 37 degC for 48 hrs by broth dilution method; assay type: functional; details: ATCC 750, 48 h
# Candida albicans [5] = assay: microbe, parasite or virus in culture; assay type: functional; details: ATCC 90028, 48 h
# Candida tropicalis [6] = assay: Anticandidal activity against Candida tropicalis ATCC 750 incubated at 37 degC for 24 hrs by broth dilution method; assay type: functional, organism-based; details: ATCC 750, 24 h
# Vero [7] = assay: Cytotoxicity against African green monkey Vero cells assessed as reduction in cell viability up to 10 ug/ml after 48 hrs by neutral red assay; assay type: cell-based; details: chlorocebus sabaeus
# Candida tropicalis [8] = assay: Anticandidal activity against Candida tropicalis ATCC 750 assessed as fractional inhibitory concentration incubated at 37 degC for 24 hrs in presence of fluconazole by broth micro dilution method; assay type: functional
# Candida albicans [9] = assay: Anticandidal activity against Candida albicans ATCC 90028 assessed as fractional inhibitory concentration incubated at 37 degC for 24 hrs in presence of fluconazole by broth micro dilution method; assay type: functional
# Candida albicans [10] = assay: Anticandidal activity against Candida albicans ATCC 90028 incubated at 37 degC for 24 hrs in presence of fluconazole by broth micro dilution method; assay type: functional; details: ATCC 90028, 24 h
# [11] = Toxicity in human RBC assessed as induction of hemolysis at 500 ug/ml incubated for 1 hr by spectrophotometry; assay type: cell-based, Erythrocyte; details: red blood cells (RBC), read-out: Activity
# Method in brief: (§1)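 Human erythrocyte suspension in PBS, 100 µL added in triplicate to 100 µL compound dilution series in the same buffer, 1 h at 37 °C. Tubes centrifuged 10 min at 2000 rpm and 20 °C, and supernatant A450 measured. Percent hemolysis taken relative to buffer (0%) and 1% Triton X-100 (100%).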
# Candida tropicalis [12] = assay: Anticandidal activity against Candida tropicalis ATCC 750 incubated at 37 degC for 24 hrs in presence of fluconazole by broth micro dilution method; assay type: functional; details: ATCC 750, 24 h
# Nakaseomyces glabratus [13] = assay: Anticandidal activity against Candida glabrata ATCC 90030 assessed as fractional inhibitory concentration incubated at 37 degC for 24 hrs in presence of fluconazole by broth micro dilution method; assay type: functional
# Nakaseomyces glabratus [14] = assay: Anticandidal activity against Candida glabrata ATCC 90030 incubated at 37 degC for 24 hrs in presence of fluconazole by broth micro dilution method; assay type: functional; details: ATCC 90030, 24 h
# [15] = Toxicity in human RBC assessed as induction of hemolysis at anticandidal IC50 level incubated for 1 hr by spectrophotometry; assay type: cell-based, Erythrocyte; details: red blood cells (RBC), read-out: Activity
# Method in brief: as §1
# Vero [16] = assay: Cytotoxicity against African green monkey Vero cells assessed as reduction in cell viability after 48 hrs by neutral red assay; assay type: cell-based; details: chlorocebus sabaeus
# Method in brief: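 Vero (monkey kidney fibroblast) cells seeded at 25,000 cells/well, grown 24 h, then exposed to a range of compound concentrations for 48 h. Viable cells quantified by Neutral Red uptake. IC50 read from dose-response curves. Doxorubicin served as positive cytotoxic control.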
# Candida tropicalis [17] = assay: Anticandidal activity against Candida tropicalis ATCC 750 incubated at 37 degC for 24 hrs in presence of 8-((1-Benzyl-1H-1,2,3-triazol-4-yl)methoxy)quinoline by broth micro dilution method; assay type: functional; details: ATCC 750, 24 h
# Nakaseomyces glabratus [18] = assay: Anticandidal activity against Candida glabrata ATCC 90030 incubated at 37 degC for 24 hrs in presence of 8-((1-Benzyl-1H-1,2,3-triazol-4-yl)methoxy)quinoline by broth micro dilution method; assay type: functional; details: ATCC 90030, 24 h
Structure (SMILES),IC50 (Nakaseomyces glabratus [1]) [µg/mL],IC50 (Candida albicans [2]) [µg/mL],MFC (Nakaseomyces glabratus [3]) [µg/mL],MFC (Candida tropicalis [4]) [µg/mL],MFC (Candida albicans [5]) [µg/mL],IC50 (Candida tropicalis [6]) [µg/mL],Activity (Vero [7]),further results
CC(C)c1ccc(O)cc1,153,182,> 1000,> 1000,500,69.5,,
CC(C)c1ccc(CO)cc1,7.09,81.5,500,1000,1000,44.8,,
CC(C)c1ccc(OCc2cn(Cc3ccccc3)nn2)cc1,1060,550,1000,1000,1000,493,Non-toxic,
CC(C)c1ccc(COCc2cn(Cc3ccccc3)nn2)cc1,316,324,> 1000,> 1000,> 1000,169,Non-toxic,
COc1cc(/C=C/C(=O)O)ccc1OCc1cn(Cc2ccccc2)nn1,416,891,> 1000,> 1000,> 1000,105,Non-toxic,
COc1ccccc1OCc1cn(Cc2ccccc2)nn1,370,515,> 1000,,,165,Non-toxic,
c1ccc(Cn2cc(COc3cccc4cccnc34)nn2)cc1,12,0.044,125,62.5,62.5,3.6,Non-toxic,"MIC (Nakaseomyces glabratus [1]): 31.2 µg/mL; fractional inhibitory concentration index (FICI) (Candida tropicalis [8]): 0.74; fractional inhibitory concentration index (FICI) (Candida albicans [9]): 0.74; MIC (Candida albicans [10]): 7.81 µg/mL; MIC (Candida albicans [2]): 15.6 µg/mL; hemolysis at 1 h, 500 ug/ml [11]: 4.76%; MIC (Candida tropicalis [12]): 7.81 µg/mL; fractional inhibitory concentration index (FICI) (Nakaseomyces glabratus [13]): 0.48; MIC (Nakaseomyces glabratus [14]): 7.81 µg/mL; MIC (Candida tropicalis [6]): 15.6 µg/mL; hemolysis at 1 h [15]: < 5%"
C/C=C/c1ccc(OCc2cn(Cc3ccccc3)nn2)c(OC)c1,293,481,> 1000,> 1000,,154,Non-toxic,
C=CCc1ccc(OCc2cn(Cc3ccccc3)nn2)c(OC)c1,847,1090,> 1000,,> 1000,734,Non-toxic,
COc1cc(C=O)ccc1OCc1cn(Cc2ccccc2)nn1,216,44.7,500,500,> 500,92.7,Non-toxic,"hemolysis at 1 h, 500 ug/ml [11]: 33.5%; hemolysis at 1 h [15]: < 5%"
COc1cccc2c1C(=O)c1c(O)c3c(c(O)c1C2=O)C[C@@](O)(C(=O)CO)C[C@@H]3O[C@H]1C[C@H](N)[C@H](O)[C@H](C)O1 [DOXORUBICIN],,,,,,,,IC50 (Vero [16]): > 5 µg/mL
C=CCc1ccc(O)c(OC)c1 [EUGENOL],216,237,> 1000,> 1000,> 1000,92.7,,
COc1cc(/C=C/C(=O)O)ccc1O [FERULATE],617,210,> 1000,> 1000,> 1000,67.6,,
OC(Cn1cncn1)(Cn1cncn1)c1ccc(F)cc1F [FLUCONAZOLE],7.81,15.6,,,,8.55,,"MIC (Nakaseomyces glabratus [1]): 15.6 µg/mL; hemolysis at 1 h, 500 ug/ml [11]: 68.6%; MIC (Candida tropicalis [17]): 3.9 µg/mL; MIC (Candida tropicalis [6]): 15.6 µg/mL; MIC (Nakaseomyces glabratus [18]): 3.9 µg/mL"
COc1ccccc1O [GUAIACOL],336,179,> 1000,> 1000,> 1000,201,,
C/C=C\c1ccc(O)c(OC)c1 [ISOEUGENOL],71.6,83,500,1000,1000,128,,
Oc1cccc2cccnc12 [OXYQUINOLINE],13.8,18.5,500,500,500,22.9,,"hemolysis at 1 h, 500 ug/ml [11]: 15%; MIC (Candida tropicalis [6]): 15.6 µg/mL; hemolysis at 1 h [15]: < 5%"
COc1cc(C=O)ccc1O [VANILLIN],483,321,> 1000,> 1000,> 1000,123,,"hemolysis at 1 h, 500 ug/ml [11]: 5.45%; hemolysis at 1 h [15]: < 5%"
